Bioassay records from PubChem.
Only some compounds are listed: those with a hit (about 1.8% of all), similar ones and a draw of the others.
697 NFkB inh: lowers PMA/ionomycin-induced NF-kB signal in 697 B cells | 697 B-cell NF-kB luciferase reporter, 16 h | hit rate 0.33% among 330,000 | inhibition, % at 4 µM; in the data active = inhibition above about 35%
GalR3 antag: blocks the human galanin receptor 3 | inhibition, % at 3 µM | HEK293 GalR3-CNG cAMP membrane potential fluorescence; galR3 body fused to GalR1 C-terminus | AID 651719 | hit rate 0.44% among 360,000 | O60755;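 active = inhibition above the screen-wide average plus 3 SD, cut at about 13% in these data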;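 note: forskolin and galanin both at EC90 stimulate the cells; cAMP rise reported by CNG channel membrane potential dye signal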
Target sequence (O60755 1-299 limits assumed): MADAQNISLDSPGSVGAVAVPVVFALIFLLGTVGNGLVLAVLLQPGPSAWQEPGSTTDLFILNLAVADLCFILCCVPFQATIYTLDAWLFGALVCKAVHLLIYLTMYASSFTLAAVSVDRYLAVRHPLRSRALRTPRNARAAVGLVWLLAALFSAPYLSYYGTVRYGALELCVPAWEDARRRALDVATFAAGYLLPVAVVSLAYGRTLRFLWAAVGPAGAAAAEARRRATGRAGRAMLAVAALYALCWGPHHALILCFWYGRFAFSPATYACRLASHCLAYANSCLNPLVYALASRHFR
Jurkat NFkB inh: lowers PMA/ionomycin-induced NF-kB signal in Jurkat cells; hit rate 0.53% among 330,000; PMA/ionomycin-induced NF-kB luciferase reporter, luminescence; inhibition, % at 4 µM; in the data active = inhibition above about 50%
NR2E3 ag-1: activates human NR2E3 receptor; CHO-S Gal4-NCOR/VP16-NR2E3 two-hybrid, luciferase; Q9Y5X4; inhibition of corepressor binding, % at 3.98 µM; hit rate 0.35% among 360,000;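 active = inhibition above the mean of all tested compounds plus 3 SD, cut at about 70% in these data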;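 note: higher means lower luciferase signal from less NR2E3 corepressor binding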
NR2E3 ag-2: NR2E3 (human) agonism; Q9Y5X4; GST-NR2E3/biotin-RetCOR TR-FRET, 1536-well; inhibition of corepressor binding, % at 4.78 µM; hit rate 0.12% among 320,000;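 active = percent inhibition above the cutoff of mean plus 3 SD of all tested compounds, set per screening campaign, cut at about 20% in these data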
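System: GST-tagged NR2E3 plus biotinylated RetCOR corepressor; Amount: 1.35 nM GST-tagged NR2E3 final; Dosing: single nominal compound dose of 4.8 µM; Schedule: 5 h incubation at 4 °C; Technique: TR-FRET with europium anti-GST and streptavidin-D2, 340 nm excitation; Controls: biotin wells as high control, 0.6% DMSO wells as low control.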
Gli-Sufu block: Gli-Sufu pathway antagonism | hit rate 0.74% among 340,000 | inhibition, % at 5 µM | Sufu-KO-LIGHT fibroblasts, Gli luciferase reporter luminescence;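 active = inhibition above about 55%, limit read from the data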
Gli antag conf: Gli-SUFU antagonism confirmation, single concentration. shares compounds with Gli-Sufu block. Sufu-KO-LIGHT cells, Gli luciferase reporter, luminescence. inhibition, % at 5 µM. hit rate 40% among 2,500;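 active = mean inhibition at 5 µM reaching about 45%, limit read from the data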
Gli cytotox: counter-screen for Gli-SUFU antagonists: cytotoxicity; shares compounds with Gli-Sufu block; Sufu-KO-LIGHT cells cytotoxicity, ATP luminescence; cytotoxicity, % at 5 µM; hit rate 32% among 2,500; AID 651994;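 active = mean cytotoxicity at 5 µM above about 25%, limit read from the data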;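 note: cells exposed to compound overnight for roughly 16 to 18 hours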
Wnt3a counter: counter-screen for Gli-SUFU antagonists: Wnt3a reporter inhibition; shares compounds with Gli-Sufu block; Wnt-LIGHT cells, Wnt3a-driven luciferase reporter, luminescence; inhibition, % at 6.25 µM; hit rate 20% among 2,500; AID 651995;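 active = mean inhibition above about 25%, limit read from the data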
NR2E3 ag conf: NR2E3 agonism confirmed in two-hybrid assay | shares compounds with NR2E3 ag-1 | CHO-S mammalian two-hybrid NR2E3-NCOR, luciferase luminescence | inhibition, % at 3.98 µM | hit rate 51% among 2,300;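 active = average inhibition above a cutoff equal to the mean inhibition of all tested compounds plus one SD, cut at about 70% in these data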
GAL4-VP16 luc: GAL4-VP16 reporter inhibition in NR2E3 agonist counterscreen; shares compounds with NR2E3 ag-1; CHO-S GAL4-VP16 luciferase reporter, luminescence; inhibition, % at 3.98 µM; hit rate 29% among 2,300; AID 624379;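 active = mean inhibition above a cutoff equal to the average over all tested compounds plus one standard deviation, cut at about 70% in these data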;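 note: luciferase from a UAS reporter driven by GAL4-VP16 transactivation; higher means less reporter light so more repression of VP16 activity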
GalR3 antag conf: confirmation of human galanin receptor 3 antagonists. inhibition, % at 3 µM. hit rate 59% among 1,600. HEK293 GalR3 CNG cAMP biosensor, membrane potential fluorescence; galR3 fused to GalR1 carboxy tail; challenged with forskolin and galanin at EC90. shares compounds with GalR3 antag;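 active = inhibition above the primary screen's cutoff, the mean inhibition of all screened compounds plus 3 SD, cut at about 13% in these data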
CNG parental: parental cell agonism counter-screen for GalR3 antagonists; shares compounds with GalR3 antag; HEK293-CNG parental cells, cAMP membrane potential fluorescence; normalised: DMSO wells 0%, forskolin wells 100%; activation, % at 3 µM; hit rate 10% among 1,600; in the data active = activation above about 1.3%
A number is an active result; 0 = inactive; - = no result given.

SMILES	697 NFkB inh	GalR3 antag	Jurkat NFkB inh	NR2E3 ag-1	NR2E3 ag-2	Gli-Sufu block	Gli antag conf	Gli cytotox	Wnt3a counter	NR2E3 ag conf	GAL4-VP16 luc	GalR3 antag conf	CNG parental
O=C(CSc1nnc(Cn2nnc3ccccc32)o1)N(Cc1ccc(Cl)cc1)c1ccccc1	0	97	0	81	0	64	63	29	0	94	81	102	0
O=C(Nc1ccccc1Cc1ccccc1)c1ccccc1NS(=O)(=O)c1ccc(Cl)s1	0	96	0	98	0	59	63	30	57	98	86	104	0
CC(CCCC(C)(C)O)NC(=O)c1cc(COc2ccc3ncccc3c2)on1 (stereo not drawn)	0	15	0	0	0	0	56	0	31	88	75	50	0
COc1ccc(S(=O)(=O)NCc2cccnc2)cc1Br	0	0	0	0	0	59.0	0	0	0	-	-	-	-
Cc1c(C(C)C)c(=O)n(-c2ccc(S(=O)(=O)NCc3ccccc3)cc2)n1C	0	91	0	81	0	71	63	0	0	94	81	102	0
O=C(NC1CCCC1)[C@@H]1CCCN1C(=O)[C@@H](NC(=O)N1CCOCC1)c1ccccc1	-	0	-	-	-	-	-	-	-	-	-	-	-
O=C(COc1ccc2ccccc2c1)NNC(=O)c1ccccc1	0	0	0	0	0	0	0	0	0	-	-	-	-
COc1ccc(OC)c(NC(=O)c2nnn(CCc3ccccc3)c2N)c1	0	0	0	0	0	0	-	-	-	-	-	-	-
CC(=O)NCCc1nc2ccccc2n1Cc1ccc(C)cc1	0	-	0	0	0	0	-	-	-	-	-	0	0
C(=CCSc1ccccn1)CSc1ccccn1	-	0	-	-	-	-	-	-	-	-	-	-	-
COCCN1C(=O)[C@H]2C[C@@]13O[C@H](c1ccc(C(F)(F)F)cc1)N=C3C[C@H](c1ccccc1)[C@H]2C	-	0	-	-	-	-	-	-	-	-	-	-	-
CC1CCCC(C)N1CC(O)COC1CCC(C(C)(C)C)CC1 (stereo not drawn)	0	0	0	0	0	-	-	-	-	-	-	-	-
COc1ccc(C(=O)Nc2ccc(N3CCN(C)CC3)cc2)cc1	0	0	0	0	0	0	-	-	-	-	-	-	-
C=CCn1c(SCc2ccccc2F)nc2cc(C(=O)O)ccc2c1=O	0	0	0	0	0	0	-	-	-	-	-	-	-
c1ccc2c(c1)OCC(CNc1ncnc3sccc13)O2 (stereo not drawn)	-	97	-	84	0	76	74	0	0	97	87	105	0
COc1cc(C(O)c2nc(-c3ccc(N(C)C)cc3)cs2)ccc1F (stereo not drawn)	-	-	-	0	-	-	-	-	-	0	0	-	-
Cc1cc(NC(=O)Cc2ccccc2)c2ccccc2n1	0	13	0	0	0	66	59	37	30	87	0	65	0
Cc1c(C(C)C)c(=O)n(-c2ccc(S(=O)(=O)NC3CCCCC3)cc2)n1C	0	41	0	72	0	68	60	25	0	87	0	51	0
